From ChEMBL document CHEMBL4308891, “Small molecules inhibit ex vivo tumor growth in bone” (Bioorg Med Chem, 2018)
Calls of active or inactive are those of the source. No cut-off for these calls is given here.

Columns and labels:
U-87 MG [1] = assay: Cytotoxicity against human U87 cells after 24 hrs; type: cell-based; details: u-87mg atcc
MDA-MB-231 [2] = assay: Effect on CTGF expression in human MDA-MB-231 cells co-cultured with neonatal Swiss mouse calvariae bone measured on day 7 post treatment by SYBR green-dye based RT-qPCR analysis; type: functional, cell-based
In short: (§1)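 Calvarial disk cultures ([…] Swiss pups) in BGJb plus 10% fetal calf serum were PBS-washed at day 7 and bead-homogenized in Qiazol. Aqueous-phase RNA was isolated, reverse-transcribed and run in triplicate real-time PCR with species-specific primers. Expression was normalized to ribosomal protein L32 mRNA. n = 3 or 4 cultures, ANOVA.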

[3] = Inhibition of angiogenesis in human HRMEC assessed as inhibition of endothelial cell tube formation up to 10 uM after 8 hrs by microscopic analysis
In short: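 Primary human retinal microvascular endothelial cells were grown on Matrigel in complete medium for 8 h, then tubule formation was measured. Significance was assessed by ANOVA.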

MDA-MB-231 [4] = assay: Ex vivo antitumor activity against human MDA-MB-231 cells co-cultured with neonatal Swiss mouse bone in BGJb medium assessed as inhibition of tumor growth at 5 uM administered on day 2 post cancer cells addition measured on day 5 post treatment by Gaussia luciferase reporter gene assay relative to control; type: functional
In short: (§2)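 Calvariae from […] Swiss mouse pups were punched into 4 or 5 mm disks. Each was seeded with 1 x 10^4 tumor cells (lentiviral secreted Gaussia luciferase/GFP-blasticidin, FACS-sorted GFP+) in BGJb plus 10% fetal calf serum at 37°C, 5% CO2. After 24 h bones moved to fresh wells; medium changed every 2 days. Conditioned-medium luciferase read as RLU. Biological triplicate, mean ± SD, Welch's t-test.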

MDA-MB-231 [5] = assay: Ex vivo antitumor activity against human MDA-MB-231 cells co-cultured with neonatal Swiss mouse bone in BGJb medium assessed as inhibition of tumor growth at 5 uM administered simultaneously with cancer cells measured on day 5 post treatment by Gaussia luciferase reporter gene assay relative to control; type: functional; in short: as §2
Bone [6] = assay: Down regulation of RANKL expression in neonatal Swiss mouse calvariae bone co-cultured with human MDA-MB-231 cells measured on day 7 post treatment by SYBR green-dye based RT-qPCR analysis; type: functional, tissue-based; details: Bone element; in short: as §1
MDA-MB-231 [7] = assay: Down regulation of IL-8 expression in human MDA-MB-231 cells co-cultured with neonatal Swiss mouse calvariae bone measured on day 7 post treatment by SYBR green-dye based RT-qPCR analysis; type: functional, cell-based; in short: as §1
Bone [8] = assay: Down regulation of TRAP expression in neonatal Swiss mouse calvariae bone co-cultured with human MDA-MB-231 cells measured on day 7 post treatment by SYBR green-dye based RT-qPCR analysis; type: functional, tissue-based; details: Bone element; in short: as §1
MDA-MB-231 [9] = assay: Antiinvasive activity in human MDA-MB-231 cells assessed as inhibition of cell invasion at 5 uM by boyden chamber method relative to control; type: functional
MIA PaCa-2 [10] = assay: Cytotoxicity against human MIAPaCa2 cells after 24 hrs; type: cell-based; details: mia paca-2, 24 h
MDA-MB-231 [11] = assay: Upregulation of Fas expression in human MDA-MB-231 cells co-cultured with neonatal Swiss mouse calvariae bone measured on day 7 post treatment by SYBR green-dye based RT-qPCR analysis; type: functional, cell-based; in short: as §1
MDA-MB-231 [12] = assay: Down regulation of FGF5 expression in human MDA-MB-231 cells co-cultured with neonatal Swiss mouse calvariae bone measured on day 7 post treatment by SYBR green-dye based RT-qPCR analysis; type: functional, cell-based; in short: as §1
MDA-MB-231 [13] = assay: Cytotoxicity against human MDA-MB-231 cells at 0.625 to 5 uM after 24 hrs; type: cell-based; details: mda-mb-231, 24 h
MDA-MB-231 [14] = assay: Upregulation of BCL2L1 expression in human MDA-MB-231 cells co-cultured with neonatal Swiss mouse calvariae bone measured on day 7 post treatment by SYBR green-dye based RT-qPCR analysis; type: functional, cell-based; in short: as §1
MDA-MB-231 [15] = assay: Ex vivo antitumor activity against human MDA-MB-231 cells co-cultured with neonatal Swiss mouse bone in BGJb medium assessed as inhibition of tumor growth at 5 uM administered simultaneously with cancer cells measured on day 7 post treatment by Gaussia luciferase reporter gene assay relative to control; type: functional; in short: as §2
U-87 MG [16] = assay: Antiinvasive activity in human U87 cells at 5 uM by boyden chamber method; type: functional, cell-based; details: U-87MG ATCC
NCI-H460 [17] = assay: Cytotoxicity against human NCI-H460 cells after 24 hrs; type: cell-based; details: nci-h460, 24 h
NCI-H460 [18] = assay: Antiinvasive activity in human NCI-H460 cells at 5 uM by boyden chamber method; type: functional, cell-based
MDA-MB-231 [19] = assay: Effect on CCL2 expression in human MDA-MB-231 cells co-cultured with neonatal Swiss mouse calvariae bone measured on day 7 post treatment by SYBR green-dye based RT-qPCR analysis; type: functional, cell-based; in short: as §1
MIA PaCa-2 [20] = assay: Antiinvasive activity in human MIAPaCa2 cells at 5 uM by boyden chamber method; type: functional, cell-based
Bone [21] = assay: Effect on osteocalcin expression in neonatal Swiss mouse calvariae bone co-cultured with human MDA-MB-231 cells measured on day 7 post treatment by SYBR green-dye based RT-qPCR analysis; type: functional, tissue-based; details: Bone element; in short: as §1
MDA-MB-231 [22] = assay: Effect on ICAM expression in human MDA-MB-231 cells co-cultured with neonatal Swiss mouse calvariae bone measured on day 7 post treatment by SYBR green-dye based RT-qPCR analysis; type: functional, cell-based; in short: as §1
Bone [23] = assay: Effect on Col1A1 expression in neonatal Swiss mouse calvariae bone co-cultured with human MDA-MB-231 cells measured on day 7 post treatment by SYBR green-dye based RT-qPCR analysis; type: functional, tissue-based; details: Bone element; in short: as §1
MDA-MB-231 [24] = assay: Antimigratory activity in human MDA-MB-231 cells at 10 uM after 9 hrs by wound healing assay; type: functional, cell-based
In short: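 Confluent monolayers in 12-well plates were scratched with a micropipette tip, washed, then cultured in complete medium with compound. Gap width between wound edges was measured by microscopy in three random regions right after wounding and at 6 and 9 h.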

MDA-MB-231 [25] = assay: Ex vivo antitumor activity against human MDA-MB-231 cells co-cultured with neonatal Swiss mouse bone in BGJb medium assessed as inhibition of tumor growth at 5 uM administered on day 2 post cancer cells addition measured on day 7 post treatment by Gaussia luciferase reporter gene assay relative to control; type: functional; in short: as §2
MDA-MB-231 [26] = assay: Down regulation of ENPP1 expression in human MDA-MB-231 cells co-cultured with neonatal Swiss mouse calvariae bone measured on day 7 post treatment by SYBR green-dye based RT-qPCR analysis relative to control; type: functional; in short: as §1
MDA-MB-231 [27] = assay: Down regulation of IL11 expression in human MDA-MB-231 cells co-cultured with neonatal Swiss mouse calvariae bone measured on day 7 post treatment by SYBR green-dye based RT-qPCR analysis relative to control; type: functional; in short: as §1
MDA-MB-231 [28] = assay: Antiinvasive activity in human MDA-MB-231 cells by boyden chamber method; type: functional, cell-based
MDA-MB-231 [29] = assay: Cytotoxicity against human MDA-MB-231 cells at 12.5 uM after 3 days by MTS assay; type: cell-based; details: mda-mb-231, 72 h

For `Cc1ccc(N2C(=O)C3NN=C(c4ccc(Cl)cc4)C3C2c2cccc(F)c2)cc1Br` (stereo not given), the Activity (U-87 MG [1]) was “Non-Toxic”, the Activity (MDA-MB-231 [2]) was “inactive” and the Activity [3] was “Not Active”. For the same molecule, the TGI (MDA-MB-231 [4]) was 66%, the TGI (MDA-MB-231 [5]) was 70% and the Activity (Bone [6]) was “Active”. The Activity (MDA-MB-231 [7]) was “Active”, the Activity (Bone [8]) was “Active” and the inhibition at 5 µM (MDA-MB-231 [9]) was over 70%. The Activity (MIA PaCa-2 [10]) was “Non-Toxic”, the Activity (MDA-MB-231 [11]) was “Active” and the Activity (MDA-MB-231 [12]) was “inactive”. The Activity (MDA-MB-231 [13]) was “Non-Toxic”, the Activity (MDA-MB-231 [14]) was “Active” and the TGI (MDA-MB-231 [15]) was 60%. For the same molecule, the Activity (U-87 MG [16]) was “inactive”, the Activity (NCI-H460 [17]) was “Non-Toxic” and the Activity (NCI-H460 [18]) was “inactive”. For the same molecule, the Activity (MDA-MB-231 [19]) was “inactive”, the Activity (MIA PaCa-2 [20]) was “Active” and the Activity (Bone [21]) was “inactive”. For the same molecule, the Activity (MDA-MB-231 [22]) was “inactive”, the Activity (Bone [23]) was “inactive” and the Activity (MDA-MB-231 [24]) was “inactive”. It also gave a TGI (MDA-MB-231 [25]) of 47%, an Activity (MDA-MB-231 [26]) of 60% and an Activity (MDA-MB-231 [27]) of over 80%. For the same molecule, the Activity (MDA-MB-231 [28]) was “Dose-dependent effect”, the IC50 (MDA-MB-231 [28]) was 2900 nM and the Activity (MDA-MB-231 [29]) was “Non-Toxic”.
